# Key:
# PXR (NR1I2) = target: T1, PXR (NR1I2) (Homo sapiens, UniProt O75469); assay: Activation of human PXR at 10 uM in presence of rifampicin; assay type: ADME; conditions: read-out: Activity
# T1 sequence (O75469 whole entry): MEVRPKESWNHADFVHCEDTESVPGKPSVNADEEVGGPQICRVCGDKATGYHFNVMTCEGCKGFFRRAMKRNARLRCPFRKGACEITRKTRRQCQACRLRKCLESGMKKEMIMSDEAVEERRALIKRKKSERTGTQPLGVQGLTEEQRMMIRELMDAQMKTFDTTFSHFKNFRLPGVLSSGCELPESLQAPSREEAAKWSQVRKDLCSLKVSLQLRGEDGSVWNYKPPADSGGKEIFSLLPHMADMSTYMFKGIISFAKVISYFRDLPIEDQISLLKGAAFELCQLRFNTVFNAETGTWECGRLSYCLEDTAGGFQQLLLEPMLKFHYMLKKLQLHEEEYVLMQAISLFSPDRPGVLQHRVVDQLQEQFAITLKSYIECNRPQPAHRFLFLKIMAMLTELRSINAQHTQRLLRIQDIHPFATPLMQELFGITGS
# Rattus norvegicus = assay: Unbound clearance in rat at 0.5 mg/kg, iv; assay type: ADME, organism-based; conditions: in vivo
# Outline: (§1)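 Male rats given a single 0.5 mg/kg iv dose in DMSO. Unbound clearance (CLu) is total clearance divided by fu, the unbound fraction in plasma.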
# [1] = target: Sodium channel protein type 5 subunit alpha (Homo sapiens, UniProt Q14524); assay: Inhibition of human Nav1.5 expressed in HEK293 cells assessed as reduction in peak inward current by ionworks quattro electrophysiology assay; assay type: cell-based
# Canis familiaris = assay: Unbound clearance in dog at 0.25 mg/kg, iv; assay type: ADME, organism-based, Canis lupus familiaris; conditions: in vivo
# Outline: (§2)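 Male dogs received a single 0.25 mg/kg iv dose in DMSO. Unbound clearance (CLu) is total clearance divided by fu, the unbound fraction in plasma.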
# [2] = Intrinsic clearance in human liver microsomes at 1 uM after 1 to 40 mins in presence of NADPH by LC-MS/MS analysis; assay type: ADME, microsome; conditions: read-out: CLH
# [3] = Intrinsic clearance in rat liver microsomes at 1 uM after 1 to 40 mins in presence of NADPH by LC-MS/MS analysis; assay type: ADME, microsome; conditions: read-out: CLH
# [4] = Total clearance in rat at 0.5 mg/kg, iv; assay type: ADME, organism-based; conditions: in vivo; outline: as §1
# [5] = Total clearance in dog at 0.25 mg/kg, iv; assay type: ADME, organism-based, Canis lupus familiaris; conditions: in vivo; outline: as §2
# [6] = Aqueous solubility of the compound in PBS after 48 hrs by shake flask method; assay type: physicochemical
# Cytochrome P450 3A4 [7] = target: T2, Cytochrome P450 3A4 (Homo sapiens, UniProt P08684); assay: Inhibition of CYP3A4 (unknown origin); assay type: ADME
# [8] = target: Sodium channel protein type 9 subunit alpha (Homo sapiens, UniProt Q15858); assay: Inhibition of human Nav1.7 expressed in HEK293 cells incubated for 3 to 5 mins at -125 mV holding potential by electrophysiology assay; assay type: cell-based
# [9] = Intrinsic clearance in dog liver microsomes; assay type: ADME, Canis lupus familiaris, microsome; conditions: read-out: CLH
# Cytochrome P450 3A4 [10] = target: T2, Cytochrome P450 3A4; assay: Induction of CYP3A4 in human hepatocytes at 10 uM relative to rifampicin
# Sequence of Sodium channel protein type 5 subunit alpha (Q14524 whole entry): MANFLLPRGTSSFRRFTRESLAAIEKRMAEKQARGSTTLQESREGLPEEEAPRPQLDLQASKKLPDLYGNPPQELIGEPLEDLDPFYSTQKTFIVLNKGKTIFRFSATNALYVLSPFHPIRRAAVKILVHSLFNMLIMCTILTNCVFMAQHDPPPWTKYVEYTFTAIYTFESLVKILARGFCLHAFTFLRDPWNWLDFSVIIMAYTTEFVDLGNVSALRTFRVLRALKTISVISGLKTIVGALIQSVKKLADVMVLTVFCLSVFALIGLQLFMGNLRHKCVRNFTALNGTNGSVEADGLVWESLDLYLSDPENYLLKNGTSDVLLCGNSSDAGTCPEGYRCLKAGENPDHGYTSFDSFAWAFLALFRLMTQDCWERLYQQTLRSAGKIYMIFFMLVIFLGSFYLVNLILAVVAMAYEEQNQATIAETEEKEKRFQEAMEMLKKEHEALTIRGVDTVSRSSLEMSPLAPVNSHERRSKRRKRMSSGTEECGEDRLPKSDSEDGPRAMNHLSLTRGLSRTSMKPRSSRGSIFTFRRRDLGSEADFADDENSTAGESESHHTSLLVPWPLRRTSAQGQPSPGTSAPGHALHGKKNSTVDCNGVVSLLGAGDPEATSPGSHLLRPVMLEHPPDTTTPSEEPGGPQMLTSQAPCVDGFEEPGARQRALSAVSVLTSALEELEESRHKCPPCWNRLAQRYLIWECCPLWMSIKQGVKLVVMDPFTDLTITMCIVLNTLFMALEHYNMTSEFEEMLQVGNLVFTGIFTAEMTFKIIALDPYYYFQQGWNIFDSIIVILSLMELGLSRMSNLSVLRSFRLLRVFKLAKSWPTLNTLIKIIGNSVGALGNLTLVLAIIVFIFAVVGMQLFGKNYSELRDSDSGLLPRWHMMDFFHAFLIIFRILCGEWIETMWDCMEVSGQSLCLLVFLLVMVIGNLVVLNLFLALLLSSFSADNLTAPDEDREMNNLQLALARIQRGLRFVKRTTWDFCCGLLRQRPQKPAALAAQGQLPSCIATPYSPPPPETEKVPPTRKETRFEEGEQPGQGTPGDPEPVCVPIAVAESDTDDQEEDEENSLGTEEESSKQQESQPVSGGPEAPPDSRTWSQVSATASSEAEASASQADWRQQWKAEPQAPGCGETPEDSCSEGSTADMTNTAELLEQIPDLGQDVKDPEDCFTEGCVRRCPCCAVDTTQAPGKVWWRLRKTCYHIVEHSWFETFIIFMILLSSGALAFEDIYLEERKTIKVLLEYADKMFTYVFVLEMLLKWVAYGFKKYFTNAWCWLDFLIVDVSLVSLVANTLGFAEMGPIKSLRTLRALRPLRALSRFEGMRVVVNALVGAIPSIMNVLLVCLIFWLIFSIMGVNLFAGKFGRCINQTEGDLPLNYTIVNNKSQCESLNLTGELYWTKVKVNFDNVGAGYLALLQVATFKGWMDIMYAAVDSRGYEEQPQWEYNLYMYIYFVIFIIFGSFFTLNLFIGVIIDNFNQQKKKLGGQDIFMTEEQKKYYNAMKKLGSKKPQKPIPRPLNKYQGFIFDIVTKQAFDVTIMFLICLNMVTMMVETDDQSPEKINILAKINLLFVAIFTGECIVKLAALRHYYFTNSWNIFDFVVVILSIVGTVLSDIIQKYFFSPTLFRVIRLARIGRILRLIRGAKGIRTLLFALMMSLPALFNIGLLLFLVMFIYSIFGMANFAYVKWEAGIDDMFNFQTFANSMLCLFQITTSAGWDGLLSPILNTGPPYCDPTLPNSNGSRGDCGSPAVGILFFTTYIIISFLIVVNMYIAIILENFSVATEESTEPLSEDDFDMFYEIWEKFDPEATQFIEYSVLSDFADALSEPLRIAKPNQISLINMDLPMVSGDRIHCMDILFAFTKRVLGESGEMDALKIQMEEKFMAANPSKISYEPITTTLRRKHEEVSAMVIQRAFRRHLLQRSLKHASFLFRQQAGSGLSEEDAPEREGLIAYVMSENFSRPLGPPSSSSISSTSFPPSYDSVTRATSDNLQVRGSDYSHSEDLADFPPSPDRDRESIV
# T2 sequence (P08684 whole entry): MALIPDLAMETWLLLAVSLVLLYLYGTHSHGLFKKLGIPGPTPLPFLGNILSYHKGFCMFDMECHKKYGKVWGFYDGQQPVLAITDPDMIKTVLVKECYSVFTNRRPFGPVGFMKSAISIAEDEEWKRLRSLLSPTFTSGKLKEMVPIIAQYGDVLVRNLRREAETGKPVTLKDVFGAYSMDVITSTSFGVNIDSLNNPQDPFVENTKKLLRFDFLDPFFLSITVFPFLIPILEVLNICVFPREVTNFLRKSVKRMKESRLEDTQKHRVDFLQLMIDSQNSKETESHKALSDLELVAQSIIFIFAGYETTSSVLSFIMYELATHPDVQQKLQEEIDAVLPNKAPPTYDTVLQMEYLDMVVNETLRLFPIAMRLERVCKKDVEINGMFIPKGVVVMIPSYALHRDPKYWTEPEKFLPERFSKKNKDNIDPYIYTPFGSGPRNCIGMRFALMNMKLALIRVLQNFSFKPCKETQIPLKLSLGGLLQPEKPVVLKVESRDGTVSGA
# Sequence of Sodium channel protein type 9 subunit alpha (Q15858 whole entry): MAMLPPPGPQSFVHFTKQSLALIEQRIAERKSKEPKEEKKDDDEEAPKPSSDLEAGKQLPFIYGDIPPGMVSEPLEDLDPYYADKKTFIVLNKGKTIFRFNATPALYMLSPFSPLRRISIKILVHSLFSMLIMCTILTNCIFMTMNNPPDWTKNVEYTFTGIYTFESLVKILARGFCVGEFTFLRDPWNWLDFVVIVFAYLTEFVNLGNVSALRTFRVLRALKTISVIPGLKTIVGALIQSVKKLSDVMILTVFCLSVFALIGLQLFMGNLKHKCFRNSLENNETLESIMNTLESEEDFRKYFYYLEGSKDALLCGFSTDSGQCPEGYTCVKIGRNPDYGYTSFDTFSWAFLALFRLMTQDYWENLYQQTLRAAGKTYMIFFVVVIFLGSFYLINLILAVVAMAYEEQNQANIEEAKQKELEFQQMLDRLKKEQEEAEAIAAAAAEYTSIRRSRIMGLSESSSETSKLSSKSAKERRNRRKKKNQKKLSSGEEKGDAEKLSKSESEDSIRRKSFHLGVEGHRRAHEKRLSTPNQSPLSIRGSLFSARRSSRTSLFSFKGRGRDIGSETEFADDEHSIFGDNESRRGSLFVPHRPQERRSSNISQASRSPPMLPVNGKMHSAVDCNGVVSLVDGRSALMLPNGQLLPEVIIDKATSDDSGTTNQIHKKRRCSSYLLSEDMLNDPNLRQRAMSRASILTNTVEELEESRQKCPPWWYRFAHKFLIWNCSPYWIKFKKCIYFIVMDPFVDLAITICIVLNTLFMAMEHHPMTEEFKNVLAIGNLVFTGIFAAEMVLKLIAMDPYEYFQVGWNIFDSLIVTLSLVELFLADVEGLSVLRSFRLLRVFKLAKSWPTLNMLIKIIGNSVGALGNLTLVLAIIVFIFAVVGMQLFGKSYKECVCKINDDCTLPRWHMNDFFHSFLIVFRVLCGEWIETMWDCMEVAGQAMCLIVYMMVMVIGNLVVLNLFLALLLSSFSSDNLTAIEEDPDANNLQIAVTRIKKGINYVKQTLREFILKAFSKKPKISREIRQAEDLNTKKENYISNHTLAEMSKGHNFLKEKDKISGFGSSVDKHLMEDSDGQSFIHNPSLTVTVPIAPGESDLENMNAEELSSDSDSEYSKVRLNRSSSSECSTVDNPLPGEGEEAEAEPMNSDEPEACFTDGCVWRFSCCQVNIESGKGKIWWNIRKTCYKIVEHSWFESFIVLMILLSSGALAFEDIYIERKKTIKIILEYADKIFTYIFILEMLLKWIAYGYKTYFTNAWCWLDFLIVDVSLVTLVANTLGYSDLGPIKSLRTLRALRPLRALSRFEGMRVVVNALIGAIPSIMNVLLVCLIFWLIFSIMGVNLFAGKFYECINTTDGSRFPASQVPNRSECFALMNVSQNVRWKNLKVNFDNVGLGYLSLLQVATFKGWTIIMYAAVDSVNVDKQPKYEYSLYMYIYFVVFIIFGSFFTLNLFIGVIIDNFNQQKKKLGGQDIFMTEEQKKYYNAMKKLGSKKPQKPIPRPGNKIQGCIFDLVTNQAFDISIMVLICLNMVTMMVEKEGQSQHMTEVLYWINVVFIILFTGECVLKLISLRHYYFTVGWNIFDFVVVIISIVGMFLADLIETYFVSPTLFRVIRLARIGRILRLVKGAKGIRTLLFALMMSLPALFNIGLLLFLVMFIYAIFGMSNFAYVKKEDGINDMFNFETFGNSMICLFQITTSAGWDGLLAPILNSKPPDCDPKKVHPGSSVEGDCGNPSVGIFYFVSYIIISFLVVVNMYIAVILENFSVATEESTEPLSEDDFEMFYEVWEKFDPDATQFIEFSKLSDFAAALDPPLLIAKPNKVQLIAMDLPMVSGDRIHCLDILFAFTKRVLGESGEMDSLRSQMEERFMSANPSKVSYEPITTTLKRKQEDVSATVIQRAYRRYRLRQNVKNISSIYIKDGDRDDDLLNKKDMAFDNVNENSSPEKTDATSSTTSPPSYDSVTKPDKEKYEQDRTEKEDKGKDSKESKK
SMILES,activity at 10 µM (PXR (NR1I2)),CL free (Rattus norvegicus),IC50 [1],CL free (Canis familiaris),microsomal CLint at 1 µM [2],microsomal CLint at 1 µM [3],clearance [4],clearance [5],solubility thermodynamic at 48 h [6],IC50 (Cytochrome P450 3A4 [7]),IC50 [8],microsomal CLint [9],Activity (Cytochrome P450 3A4 [10])
COc1cc(-c2cc(F)cc(F)c2)ccc1-c1nccc2cc(S(=O)(=O)Nc3ccon3)ccc12,38%,,,,,,,,,,,,
COc1cc(-c2cccc(F)c2)ccc1-c1nccc2cc(S(=O)(=O)Nc3ccncn3)ccc12,,6500 mL/min/kg,> 30000 nM,152 mL/min/kg,< 14 µL/min/mg,< 14 µL/min/mg,28.3 mL/min/kg,0.817 mL/min/kg,344 µM,1300 nM,150 nM,< 14 µL/min/mg,12%
COc1cc(-c2cccc(F)c2)c(Cl)cc1-c1ncc(O)c2cc(S(=O)(=O)Nc3ccon3)ccc12,28%,,,2330 mL/min/kg,15 µL/min/mg,28 µL/min/mg,,2.17 mL/min/kg,,,,,
COc1cc(-c2cccc(F)c2)c(Cl)cc1-c1nccc2cc(S(=O)(=O)Nc3ncccn3)ccc12,31%,,> 10000 nM,,< 14 µL/min/mg,32 µL/min/mg,,,,> 27000 nM,120 nM,,
COc1cc(-c2ccc(C(F)(F)F)cc2)c(F)cc1-c1nccc2cc(S(=O)(=O)Nc3ccon3)ccc12,0%,,> 10000 nM,,< 14 µL/min/mg,< 14 µL/min/mg,,,,,,,
COc1cc(-c2cccc(F)c2)c(Cl)cc1-c1nccc2cc(S(=O)(=O)Nc3ncco3)ccc12,38%,,> 10000 nM,,46 µL/min/mg,98 µL/min/mg,,,,> 27000 nM,,,
COc1cc(-c2cccc(C(F)(F)F)c2)c(C#N)cc1-c1nccc2cc(S(=O)(=O)Nc3ccon3)ccc12,5%,,,,,,,,,,28 nM,,
COc1cc(-c2cc(F)cc(F)c2)c(F)cc1-c1nccc2cc(S(=O)(=O)Nc3ccon3)ccc12,47%,,> 10000 nM,,30 µL/min/mg,< 14 µL/min/mg,,,,,40 nM,,
COc1cc(-c2cccc(F)c2)c(Cl)cc1-c1nccc2cc(S(=O)(=O)Nc3ccon3)ccc12,68%,700 mL/min/kg,> 10000 nM,26.7 to 31.7 mL/min/kg,< 14 µL/min/mg,18 µL/min/mg,0.783 mL/min/kg,0.05 mL/min/kg,,> 27000 nM,49 to 51 nM,,58%
COc1cc(-c2cccc(F)c2)c(Cl)cc1-c1nn(C)c(=O)c2cc(S(=O)(=O)Nc3ccon3)ccc12,54%,10300 mL/min/kg,,517 mL/min/kg,16 µL/min/mg,25 µL/min/mg,35 mL/min/kg,1.83 mL/min/kg,,,120 nM,,
COc1cc(-c2cccc(F)c2)c(Cl)cc1-c1ncnc2cc(S(=O)(=O)Nc3ccon3)ccc12,59%,,,417 mL/min/kg,21 µL/min/mg,58 µL/min/mg,,2 mL/min/kg,,,,,
COc1cc(-c2cccc(F)c2)c(Cl)cc1-c1c(N)nnc2cc(S(=O)(=O)Nc3ccon3)ccc12,95%,,140 nM,,< 14 µL/min/mg,< 14 µL/min/mg,,,,,,,
COc1cc(C(F)(F)F)ccc1-c1nccc2cc(S(=O)(=O)Nc3ccncn3)ccc12,,183 mL/min/kg,> 30000 nM,26.7 mL/min/kg,,,4.33 mL/min/kg,0.917 mL/min/kg,,7200 nM,730 nM,,177%
COc1cc(-c2cc(F)cc(F)c2)c(C#N)cc1-c1nccc2cc(S(=O)(=O)Nc3ccon3)ccc12,54%,,,,,,,,,,140 nM,,
COc1cc(-c2cccc(F)c2)c(Cl)cc1-c1nccc2cc(S(=O)(=O)Nc3cccnn3)ccc12,52%,,,,< 14 µL/min/mg,29 µL/min/mg,,,,> 27000 nM,,,
COc1cc(-c2cccc(F)c2)c(Cl)cc1-c1nccc2cc(S(=O)(=O)Nc3ncns3)ccc12,5.9%,,1500 nM,,< 14 µL/min/mg,< 14 µL/min/mg,,,,800 nM,,,
COc1cc(-c2cccc(F)c2)c(Cl)cc1-c1[nH]c(=O)cc2cc(S(=O)(=O)Nc3ccon3)ccc12,27%,25000 mL/min/kg,820 nM,8500 mL/min/kg,< 14 µL/min/mg,18 µL/min/mg,35 mL/min/kg,13.7 mL/min/kg,,,,,
COc1cc(-c2ccc(Cl)c(C)c2)c(F)cc1-c1nccc2cc(S(=O)(=O)Nc3ccon3)ccc12,1%,,> 10000 nM,,35 µL/min/mg,21 µL/min/mg,,,,,,,
COc1cc(-c2cccc(F)c2)c(Cl)cc1-c1c(=O)n(C)cc2cc(S(=O)(=O)Nc3ccon3)ccc12,69%,,> 10000 nM,,< 14 µL/min/mg,21 µL/min/mg,,,,,,,
COc1cc(-c2cccc(C(F)(F)F)c2)ccc1-c1nccc2cc(S(=O)(=O)Nc3ccon3)ccc12,7%,,,,,,,,,,61 nM,,
COc1cc(-c2cc(F)cnc2OC)c(F)cc1-c1nccc2cc(S(=O)(=O)Nc3ccon3)ccc12,151%,,> 10000 nM,,< 14 µL/min/mg,21 µL/min/mg,,,,,,,
COc1cc(C(F)(F)F)ccc1-c1ncnc2cc(S(=O)(=O)Nc3nccs3)ccc12,,450 mL/min/kg,> 30000 nM,200 mL/min/kg,,,,0.217 mL/min/kg,,> 50000 nM,,,128%
COc1cc(-c2cccc(F)c2)c(Cl)cc1-c1nccc2cc(S(=O)(=O)Nc3ccncn3)ccc12,24%,,> 10000 nM,,< 14 µL/min/mg,< 14 µL/min/mg,,,,> 27000 nM,65 nM,,
COc1cc(-c2cccc(C)c2)c(F)cc1-c1nccc2cc(S(=O)(=O)Nc3ccon3)ccc12,54%,,> 10000 nM,,36 µL/min/mg,34 µL/min/mg,,,,,47 nM,,
COc1cc(-c2cccc(F)c2)c(Cl)cc1-c1nccc2cc(S(=O)(=O)Nc3ncon3)ccc12,10%,15700 mL/min/kg,,2570 mL/min/kg,< 14 µL/min/mg,20 µL/min/mg,26.7 mL/min/kg,2.83 mL/min/kg,,> 27000 nM,47 nM,,
COc1cc(-c2cccc(Cl)c2)c(F)cc1-c1nccc2cc(S(=O)(=O)Nc3ccon3)ccc12,34%,,,,36 µL/min/mg,34 µL/min/mg,,,,,,,

# From ChEMBL document CHEMBL4011598, “Sulfonamides as Selective NaV1.7 Inhibitors: Optimizing Potency and Pharmacokinetics While Mitigating Metabolic Liabilities” (J Med Chem, 2017)
